According to ChEMBL document CHEMBL1125327, “Conformationally restricted deltorphin analogues” (J Med Chem, 1992):
Positions of bridges follow the written chain, without caps; N, C: chain ends. Non-standard residues stand in square brackets, D forms with d. Residues, ends and D or L forms follow the SMILES beside them. Tic = O=C(O)[C@@H]1Cc2ccccc2CN1; Aic = NC1(C(=O)O)Cc2ccccc2C1; Nle = CCCC[C@H](N)C(=O)O

What was measured:
Mu-type opioid receptor [1] = biological target: Mu-type opioid receptor (Cavia porcellus, UniProt P97266); assay: Inhibition of electrically evoked contractions in Guinea pig ileum; format: functional, tissue-based
Chain of Mu-type opioid receptor (Cavia porcellus, UniProt P97266) (P97266 whole entry): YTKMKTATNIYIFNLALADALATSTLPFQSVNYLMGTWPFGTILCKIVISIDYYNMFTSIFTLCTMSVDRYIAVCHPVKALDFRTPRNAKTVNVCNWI
Method in brief: (§1)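 Isolated guinea pig ileum or mouse vas deferens, electrically stimulated; agonist IC50 taken as inhibition of evoked contractions from log dose–response curves. A [Leu5]enkephalin standard curve was run on each preparation and test IC50 values normalised to it. Antagonist Ke derived from IC50 ratio with and without a fixed antagonist concentration.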

[2] = biological target: T1, Delta-type opioid receptor (Mus musculus, UniProt P32300); assay: (§2) Inhibition of electrically evoked contractions in mouse vas deferens; format: functional
T1 sequence (P32300 whole entry): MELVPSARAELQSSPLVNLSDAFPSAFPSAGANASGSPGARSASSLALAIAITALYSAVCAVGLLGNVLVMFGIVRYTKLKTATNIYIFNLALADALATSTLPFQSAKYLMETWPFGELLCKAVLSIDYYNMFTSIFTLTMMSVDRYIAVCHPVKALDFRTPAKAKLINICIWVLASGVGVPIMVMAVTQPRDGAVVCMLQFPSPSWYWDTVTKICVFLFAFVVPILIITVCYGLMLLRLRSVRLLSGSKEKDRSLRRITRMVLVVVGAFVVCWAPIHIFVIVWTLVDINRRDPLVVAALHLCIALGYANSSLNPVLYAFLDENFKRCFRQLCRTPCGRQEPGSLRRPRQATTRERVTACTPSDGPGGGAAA

[3] = biological target: T2, Delta-type opioid receptor (Rattus norvegicus, UniProt P33533); assay: Inhibition of [3H]- ]DSLET binding to delta receptor from rat brain membrane
T2 sequence (P33533 whole entry): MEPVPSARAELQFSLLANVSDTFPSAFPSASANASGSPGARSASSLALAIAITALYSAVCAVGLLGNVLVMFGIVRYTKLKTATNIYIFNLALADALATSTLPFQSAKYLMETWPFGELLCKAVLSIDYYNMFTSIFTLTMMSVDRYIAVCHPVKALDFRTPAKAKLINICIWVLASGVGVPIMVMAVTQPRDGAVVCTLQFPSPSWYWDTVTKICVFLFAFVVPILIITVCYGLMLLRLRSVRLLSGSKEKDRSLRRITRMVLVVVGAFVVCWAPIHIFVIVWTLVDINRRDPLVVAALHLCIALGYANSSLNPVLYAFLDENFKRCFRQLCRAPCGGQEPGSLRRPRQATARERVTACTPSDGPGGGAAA
Method in brief: (§3)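 Displacement of 0.78 nM [3H]DSLET from rat brain membrane preparations, incubated 2 h at 0 °C. IC50 from log dose–displacement curves, converted to Ki via Cheng–Prusoff with a [3H]DSLET Kd of 2.6 nM.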

Mu-type opioid receptor [4] = biological target: T3, Mu-type opioid receptor (Rattus norvegicus, UniProt P33535); assay: Inhibition of [3H]- ]DAMGO binding to mu receptor from rat brain membrane
T3 sequence (P33535 whole entry): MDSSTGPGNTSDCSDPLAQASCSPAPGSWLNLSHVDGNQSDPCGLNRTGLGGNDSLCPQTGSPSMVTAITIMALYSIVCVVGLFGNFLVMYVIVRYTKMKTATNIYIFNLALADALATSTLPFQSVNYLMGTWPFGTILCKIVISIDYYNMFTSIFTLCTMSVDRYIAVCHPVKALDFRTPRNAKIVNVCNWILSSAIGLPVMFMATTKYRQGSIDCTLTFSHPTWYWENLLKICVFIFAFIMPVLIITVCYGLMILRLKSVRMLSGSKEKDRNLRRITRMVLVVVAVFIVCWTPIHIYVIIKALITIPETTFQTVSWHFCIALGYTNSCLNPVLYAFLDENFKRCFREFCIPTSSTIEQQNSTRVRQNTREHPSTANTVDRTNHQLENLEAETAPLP
Method in brief: (§4)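 Displacement of 0.72 nM [3H]DAMGO from rat brain membranes; 2 h incubation at 0 °C. IC50 read from log dose–displacement curves; Ki calculated by Cheng–Prusoff equation using Kd 1.3 nM for [3H]DAMGO.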

[5] = biological target: T2, Delta-type opioid receptor; assay: Inhibition of [3H]- ]DSLET binding to opioid receptor delta from rat brain membrane; method in brief: as §3
Mu-type opioid receptor [6] = biological target: T3, Mu-type opioid receptor; assay: Inhibition of [3H]- ]DAMGO binding to opioid receptor mu from rat brain membrane
[7] = biological target: T1, Delta-type opioid receptor; assay: as §2; format: functional; method in brief: as §1; remark: listed apart in the source
[8] = biological target: T2, Delta-type opioid receptor; assay: Inhibition of [3H]- ]DSLET binding to Opioid receptor delta 1 from rat brain membrane; method in brief: as §3
Mu-type opioid receptor [9] = biological target: T3, Mu-type opioid receptor; assay: (§5) Inhibition of [3H]- ]DAMGO binding to Opioid receptor mu 1 from rat brain membrane; method in brief: as §4
Mu-type opioid receptor [10] = biological target: T3, Mu-type opioid receptor; assay: as §5; method in brief: as §4; remark: listed apart in the source

Structure (SMILES)	IC50 (Mu-type opioid receptor [1]) [nM]	IC50 [2] [nM]	Ki [3] [nM]	Ki (Mu-type opioid receptor [4]) [nM]	Ki [5] [nM]	Ki (Mu-type opioid receptor [6]) [nM]	IC50 [7] [nM]	Ki [8] [nM]	Ki (Mu-type opioid receptor [9]) [nM]	Ki (Mu-type opioid receptor [10]) [nM]
CC(C)[C@H](NC(=O)[C@@H]1CCC(=O)NCCCC[C@@H](NC(=O)[C@@H](N)Cc2ccc(O)cc2)C(=O)N[C@@H](Cc2ccccc2)C(=O)N1)C(=O)N[C@H](C(=O)NCC(N)=O)C(C)C	102	0.467	3.66	17.5	–	–	–	–	–	–
CSCC[C@H](NC(=O)[C@H](CC(C)C)NC(=O)[C@H](Cc1cnc[nH]1)NC(=O)[C@H](Cc1ccccc1)NC(=O)[C@@H](CCSC)NC(=O)[C@@H](N)Cc1ccc(O)cc1)C(=O)N[C@@H](CC(=O)O)C(N)=O (stereo in doubt; 7) [DELTORPHIN A]	4420	98.3	290	143	–	–	–	–	–	–
CC(C)[C@H](NC(=O)[C@H](CC(=O)O)NC(=O)[C@H](Cc1ccccc1)NC(=O)[C@@H](C)NC(=O)[C@@H](N)Cc1ccc(O)cc1)C(=O)N[C@H](C(=O)NCC(N)=O)C(C)C [DELTORPHIN C]	854	–	–	–	1.44	262	–	–	–	–
CC(C)[C@@H]1NC(=O)[C@H](CC(=O)O)NC(=O)[C@H](Cc2ccccc2)NC(=O)[C@H](NC(=O)[C@@H](N)Cc2ccc(O)cc2)CCCCNC(=O)CC[C@@H](C(N)=O)NC(=O)[C@H](C(C)C)NC1=O	380	17.3	248	891	–	–	–	–	–	–
CC(C)[C@H](NC(=O)[C@H](CC(=O)O)NC(=O)C1(NC(=O)[C@@H](C)NC(=O)[C@@H](N)Cc2ccc(O)cc2)CCc2ccccc2C1)C(=O)N[C@H](C(=O)NCC(N)=O)C(C)C (stereo in doubt; 3)	1380	0.163	–	–	6.52	1410	–	–	–	–
CSCC[C@H](NC(=O)[C@H](CC(C)C)NC(=O)[C@H](Cc1cnc[nH]1)NC(=O)[C@H](Cc1ccccc1)NC(=O)[C@@H](CCSC)NC(=O)[C@@H](N)Cc1ccc(O)cc1)C(=O)N[C@@H](CC(=O)O)C(N)=O (stereo in doubt; 12) [DELTORPHIN A]	281	0.695	2.13	415	–	–	–	–	–	–
CC(C)[C@@H]1NC(=O)[C@@H](NC(=O)[C@H](Cc2ccccc2)NC(=O)[C@@H](C)NC(=O)[C@@H](N)Cc2ccc(O)cc2)CC(=O)NCCC[C@@H](C(N)=O)NC(=O)[C@H](C(C)C)NC1=O	251	90.5	562	338	–	–	–	–	–	–
CCCC[C@H](NC(=O)[C@H](CC(C)C)NC(=O)[C@H](Cc1cnc[nH]1)NC(=O)[C@H](Cc1ccccc1)NC(=O)[C@@H](CCCC)NC(=O)[C@@H](N)Cc1ccc(O)cc1)C(=O)N[C@@H](CC(=O)O)C(N)=O	241	–	0.665	117	–	–	0.712	–	–	–
CCCC[C@H](NC(=O)[C@H](CC(C)C)NC(=O)[C@H](Cc1ccccc1)NC(=O)[C@H](Cc1ccccc1)NC(=O)[C@@H]1Cc2ccccc2CN1C(=O)[C@@H](N)Cc1ccc(O)cc1)C(=O)N[C@@H](CC(=O)O)C(N)=O (H-Y[Tic]FFL[Nle]D-NH2)	> 10000	> 10000	–	–	–	–	–	8.27	4150	–
CC(C)[C@H](NC(=O)[C@H](CC(=O)O)NC(=O)[C@@H]1Cc2ccccc2CN1C(=O)[C@@H](C)NC(=O)[C@@H](N)Cc1ccc(O)cc1)C(=O)N[C@H](C(=O)NCC(N)=O)C(C)C (H-Y[dA][Tic]DVVG-NH2)	14500	481	–	–	–	–	–	–	15200	4960
CC(C)[C@H](NC(=O)[C@H](CC(=O)O)NC(=O)[C@@H](Cc1ccccc1)NC(=O)[C@@H](C)NC(=O)[C@@H](N)Cc1ccc(O)cc1)C(=O)N[C@H](C(=O)NCC(N)=O)C(C)C	11900	–	–	–	–	–	–	67.2	8650	–
CC(C)[C@H](NC(=O)[C@H](CC(=O)O)NC(=O)C1(NC(=O)[C@@H](C)NC(=O)[C@@H](N)Cc2ccc(O)cc2)Cc2ccccc2C1)C(=O)N[C@H](C(=O)NCC(N)=O)C(C)C (H-Y[dA][Aic]DVVG-NH2)	290	0.0803	–	–	–	–	–	4.96	207	–
CC(C)[C@@H]1NC(=O)[C@@H](NC(=O)[C@H](Cc2ccccc2)NC(=O)CNC(=O)[C@@H](N)Cc2ccc(O)cc2)CCC(=O)NCCCC[C@@H](C(N)=O)NC(=O)[C@H](C(C)C)NC1=O (H-YGFEVVK-NH2; lactam 4-7)	3880	919	724	955	–	–	–	–	–	–
CC(C)[C@H](NC(=O)[C@H](CC(=O)O)NC(=O)[C@H](Cc1ccccc1)NC(=O)[C@@H]1Cc2ccccc2CN1C(=O)[C@@H](N)Cc1ccc(O)cc1)C(=O)N[C@H](C(=O)NCC(N)=O)C(C)C (H-Y[Tic]FDVVG-NH2)	> 65000	22.8	–	–	–	–	–	6.49	9230	–
CC(C)[C@H](NC(=O)[C@H](CC(=O)O)NC(=O)C1(NC(=O)[C@@H](C)NC(=O)[C@@H](N)Cc2ccc(O)cc2)CCc2ccccc2C1)C(=O)N[C@H](C(=O)NCC(N)=O)C(C)C (stereo in doubt; 2)	1820	0.115	–	–	–	–	–	5.36	671	–
